Assay results as given in the RNAGym collection of RNA variant scans (doi:10.1126/science.aae0568).
Fewer inactive variants are shown than the library holds.

B1: tRNA (parent)
chain: GUUCCGUUGGCGUAAUGGUAACGCGUCUCCCUCCUAAGGAGAAGACUGCGGGUUCGAGUCCCGUACGGAACG

Variants of: B1
Assay: yeast fitness relative to wild type (ratio to wild type); higher = fitter; tRNA-Arg(CCU), competitive growth, 37 C, YPD
Procedure, shortened: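 Amplicons of the tRNA-Arg(CCU) gene were sequenced, 100-nucleotide paired-end, from the start population and from each end population of a pooled yeast competition. The competition, in six parallel replicates, lasted 24 hours in YPD at 37°C. Fitness relative to wild type was calculated from changes in genotype frequencies. Genotypes had to have ≥ 100 starting reads, and estimates < 0.5 were set to 0.5.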

Yeast fitness, 0.675:
G10C A21U

Yeast fitness, 0.661:
G10C A69U

Yeast fitness, 0.596:
G10A C31U C34A A40G U59A

Yeast fitness, 0.691:
G10A C60A

Yeast fitness, 0.584:
G10C A14U C29G

Yeast fitness, 0.558:
G10A U16A A57U

Yeast fitness, 0.638:
G10A G44A U54C C61U A69C

Yeast fitness, 0.623:
G10A G17A C66G

Yeast fitness, 0.599:
G10A U13A C24U

Yeast fitness, 0.543:
G10A C33G A43G G58A G67A A69U

Yeast fitness, 0.582:
G10A U35C

Yeast fitness, 0.64:
G10A C30A

Yeast fitness, ≤ 0.5:
G10C A14U U28A A57C
G10A U35A G56A A65G C66U
G10A G18A C33U A37C A40U
G10A C49A C61U
G10A U16A A65C
G10A C29U C30G C34A
G10A G23A U35G
G10C A14U U19A C22U C62U
G10A G17C U28C C30G C33G C61A A69U
G10A G12A C29G A65U
G10A C30G C46U
G10A G17A U35G A36G A40C A57C C62A
G10A U32G C34A
G10C A21C C27A C34A C49G A65G
G10A U13A C24A U54A
G10A U16A G63A
G10A C24A C49G G58C
G10C A14C A15G U64G
G10A C30U C34U A42G A69C A70G
G10A U35C A42C A43C
G10C A14U G25A C27U U53C C61U A70G
G10C A57G A65U
G10A C29A A57C U59A
G10A U13A C24U A70C
G10A U35C A45G C49G G56A A65C
G10C A20C U28C A45G
G10A U35G
G10A C31A G38C G44A A65G
G10A U16A G17A U32A A42U G48C
G10C A36C G48A
G10C A14C G18A
G10A G18A C27G A37G G38A A57U
G10C A15C A21C A69U
G10A G18C C24U C30G C62U
G10C A45U U53G
G10C A14U U19A C22U U47C
G10C A37U A45G C66U
G10C A15U A37U A45C U47C G52C
G10A U16A G52A A65U
G10C A14U G56A
G10A C24G C34U G63C
G10A U13C G18C A20U C30A
G10A C22U U47C G68A
G10A G44A U54C C61U G67A
G10A G18A C27G A37G G38A C61U
G10C A36C A57C
G10C A14G C62U
G10A U19A A40C
G10A G39U A57C A70U
G10A G17A G39C A45C C49G
G10C A43U G48A G51A
G10A C33U A40G C55G A65C
G10C A14U G67A
G10C A20U G41U A57U
G10A G44C G63C
G10A G18A A69C
G10A U26A G63A C66U
G10A U19A G44C C49U G67C
G10A G51A C55G G67U G68C
G10C A15G C31A C33U A40C G44C G48U C49G
G10C A15G U35A G44A A69U
G10C A15G U35A G44A C61A U64C
G10A C55G C60A C66A A69U
G10A U26A C27U C29A G48A C62A
G10C A20G C66U
G10A U19A G44C U54G C55U
G10C A14U U19A C22U C66U
G10A U13C A21U
G10C A14U A20U C31A C55G G56C
G10A C30U U47A
G10C A14U U19A C22U C60U G68C
G10A C24G G39C C66U
G10A U47A A65C
G10A U19A A40C A42C G68A A70C
G10A C27G C33G G41C A65G G68A
G10A C24U C60U
G10A U16A G38A U64C
G10A U13G C27U C46G G67A
G10A C33U A65U
G10A C33U U59C
G10A U53A G58A G68U
G10C A14G C24A A70U
G10A G52A A57G C66U
G10A U19C A36G G48A C49G
G10A G17A U28C C30G A45C C49U
G10C C11A A37C C49G C62U
G10A C29U G44C
G10C A36C C55U
G10A C29G G39C
G10C A45U C49G C60A
G10A C30A A42G A43U
G10A G17C C30G C33G C61A A69U A70G
G10A C29G A43U U53G
G10A G12C C31U U53C A70C
G10A C30A C31G A69G
G10C A14G U28C G39A A65U
G10A G44C A65C G67A
G10A G17C C30G C33G G48A C61A A69U
G10C A15G C61A
G10C A36G A57U
G10C A40U G50A
G10A C29G U53A G56C C62G
G10A G17C C22U C30G C33G C61A A69U
G10A U16C A36G G48C
G10A U16A C31A G52C
G10C A14G C24A
G10C A15C A43C
G10A G41C C61G
G10C A21C U26C C31A A42U
G10A C31U C34A A40G A65U

Yeast fitness, 0.567:
G10C A37G G52A C55G

Yeast fitness, 0.658:
G10A U13C

Yeast fitness, 0.603:
G10A G25C C49G

Yeast fitness, 0.54:
G10A G58A A69U

Yeast fitness, 0.571:
G10C A45G A65C A69C

Yeast fitness, 0.52:
G10A C24U C55U C66U
G10A U13G A36G

Yeast fitness, 0.531:
G10A C62U A70U

Yeast fitness, 0.544:
G10A C24A C30A C31G A43U U54G C62G
G10A U16A U64A

Yeast fitness, 0.561:
G10C A20G C24U G38C

Yeast fitness, 0.681:
G10C A21G C30A G38C C46U

Yeast fitness, 0.548:
G10C A57U

Yeast fitness, 0.653:
G10C A20G A21C C27A C49U U54A A70C

Yeast fitness, 0.589:
G10A U47C

Yeast fitness, 0.604:
G10C A57G

Yeast fitness, 0.735:
G10A C24G G68A

Yeast fitness, 0.662:
G10A C30U C33G U64C

Yeast fitness, 0.529:
G10C C11A G18C C24U C66U

Yeast fitness, 0.805:
G10A G12A

Yeast fitness, 0.587:
G10C A20U C60G

Yeast fitness, 0.53:
G10A G23C C29U A36C C49G

Yeast fitness, 0.748:
G10A C30U

Yeast fitness, 0.643:
G10A U54C

Yeast fitness, 0.538:
G10A C30U C33G

Yeast fitness, 0.763:
G10A G39C

Yeast fitness, 0.62:
G10A U35A

Yeast fitness, 0.753:
G10A G68A

Yeast fitness, 0.698:
G10A G63A
G10A U54A

Yeast fitness, 0.559:
G10C A15G G58C
G10A C30A G48A

Yeast fitness, 0.542:
G10A G23C C29U A36C C49G A70U
G10A U64C A69U

Yeast fitness, 0.617:
G10A U19A G41C C66U

Yeast fitness, 0.576:
G10A C27A A36U A37U G48C C61G A69U

Yeast fitness, 0.733:
G10A G48C

Yeast fitness, 0.75:
G10A G68U

Yeast fitness, 0.56:
G10A C29A C66U G67U G68A
G10A G48C G67C

Yeast fitness, 0.536:
G10C A14U G25A C27U U53C A70G

Yeast fitness, 0.511:
G10A C30G

Yeast fitness, 0.815:
G10A U47A

Yeast fitness, 0.551:
G10A G25A G41C U54G C61U

Yeast fitness, 0.522:
G10A C34A U35A U54C
